Source: ChEMBL document CHEMBL1275251, “Mutant selection window and characterization of allelic diversity for ciprofloxacin-resistant mutants of Rhodococcus equi” (Antimicrob Agents Chemother, 2010)
In brackets after ≈: the same amount, converted by molar mass. Activity calls are given as the source filed them. The rule behind the calls is not given here.

How the values were obtained:
Prescottella equi [1] = test: Antibacterial activity against Rhodococcus equi W5234 selected on 1 ug/ml of compound treated culture by broth microdilution method; assay type: functional; conditions: Rhodococcus (subgen. Prescottella) equi
Method in brief: (§1)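 Mutants were selected by plating at least 1 × 10^10 cells, grown 48 h at 35°C in brain heart infusion broth, on ciprofloxacin-containing Columbia blood agar base for 4 days at 35°C. Each was confirmed by two passages at the selecting concentration and one drug-free passage. MIC was then read by broth microdilution in cation-supplemented Mueller-Hinton broth per CLSI M24-A. Each experiment was done twice.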

Prescottella equi [2] = test: Antibacterial activity against Rhodococcus equi W5234 selected on 2 ug/ml of compound treated culture by broth microdilution method; assay type: functional; conditions: Rhodococcus (subgen. Prescottella) equi; method in brief: as §1
Prescottella equi [3] = test: Antibacterial activity against Rhodococcus equi W5234 selected on 8 ug/ml of compound treated culture by broth microdilution method; assay type: functional; conditions: Rhodococcus (subgen. Prescottella) equi; method in brief: as §1
Prescottella equi [4] = test: Antibacterial activity against Rhodococcus equi W5234 harboring GyrA Ser83Arg mutation selected on 4 ug/ml of compound treated culture by broth microdilution method; assay type: functional; conditions: Rhodococcus (subgen. Prescottella) equi; method in brief: as §1
Prescottella equi [5] = test: Antibacterial activity against Rhodococcus equi ATCC 6939T harboring GyrA Ser83Arg mutation selected on 4 ug/ml of compound treated culture by broth microdilution method; assay type: functional, organism-based; method in brief: as §1
Prescottella equi [6] = test: Antibacterial activity against Rhodococcus equi ATCC 6939T harboring GyrA Asp87Asn mutation selected on 8 ug/ml of compound treated culture by broth microdilution method; assay type: functional; conditions: Rhodococcus (subgen. Prescottella) equi; method in brief: as §1
Prescottella equi [7] = test: Antibacterial activity against Rhodococcus equi ATCC 6939T selected on 1 ug/ml of compound treated culture by broth microdilution method; assay type: functional; conditions: Rhodococcus (subgen. Prescottella) equi; method in brief: as §1
Prescottella equi [8] = test: Antibacterial activity against Rhodococcus equi ATCC 6939T harboring GyrA Ser83Arg mutation selected on 12 ug/ml of compound treated culture by broth microdilution method; assay type: functional; conditions: Rhodococcus (subgen. Prescottella) equi; method in brief: as §1
Prescottella equi [9] = test: Antibacterial activity against Rhodococcus equi W5234 harboring GyrA Ser83Arg mutation selected on 8 ug/ml of compound treated culture by broth microdilution method; assay type: functional; conditions: Rhodococcus (subgen. Prescottella) equi; method in brief: as §1
Prescottella equi [10] = test: Antibacterial activity against Rhodococcus equi W5234 harboring GyrA Asp87Asn mutation selected on 4 ug/ml of compound treated culture by broth microdilution method; assay type: functional; conditions: Rhodococcus (subgen. Prescottella) equi; method in brief: as §1
Prescottella equi [11] = test: Antibacterial activity against Rhodococcus equi W5234 harboring GyrA Ser83Ile mutation selected on 8 ug/ml of compound treated culture by broth microdilution method; assay type: functional; conditions: Rhodococcus (subgen. Prescottella) equi; method in brief: as §1
Prescottella equi [12] = test: Antibacterial activity against Rhodococcus equi ATCC 6939T harboring GyrA Asp87Tyr mutation selected on 4 ug/ml of compound treated culture by broth microdilution method; assay type: functional, organism-based; method in brief: as §1
Prescottella equi [13] = test: Antibacterial activity against Rhodococcus equi ATCC 6939T harboring GyrA Asp87Gly mutation selected on 6 ug/ml of compound treated culture by broth microdilution method; assay type: functional; conditions: Rhodococcus (subgen. Prescottella) equi; method in brief: as §1
Prescottella equi [14] = test: Antibacterial activity against Rhodococcus equi W5234 harboring GyrA Asp87Gly mutation selected on 6 ug/ml of compound treated culture by broth microdilution method; assay type: functional; conditions: Rhodococcus (subgen. Prescottella) equi; method in brief: as §1
Prescottella equi [15] = test: Antibacterial activity against Rhodococcus equi ATCC 6939T harboring GyrA Asp87Asn mutation selected on 6 ug/ml of compound treated culture by broth microdilution method; assay type: functional; conditions: Rhodococcus (subgen. Prescottella) equi; method in brief: as §1
Prescottella equi [16] = test: Antibacterial activity against Rhodococcus equi W5234 harboring GyrA Asp87Gly mutation selected on 8 ug/ml of compound treated culture by broth microdilution method; assay type: functional, organism-based; method in brief: as §1
Prescottella equi [17] = test: Antibacterial activity against Rhodococcus equi W5234 harboring GyrA Ser83Arg mutation selected on 12 ug/ml of compound treated culture by broth microdilution method; assay type: functional; conditions: Rhodococcus (subgen. Prescottella) equi; method in brief: as §1
Prescottella equi [18] = test: Antibacterial activity against Rhodococcus equi ATCC 6939T selected on 4 ug/ml of compound treated culture by broth microdilution method; assay type: functional; conditions: Rhodococcus (subgen. Prescottella) equi; method in brief: as §1
Prescottella equi [19] = test: Antibacterial activity against Rhodococcus equi W5234 harboring GyrA Asp87Tyr mutation selected on 4 ug/ml of compound treated culture by broth microdilution method; assay type: functional; conditions: Rhodococcus (subgen. Prescottella) equi; method in brief: as §1
Prescottella equi [20] = test: Antibacterial activity against Rhodococcus equi ATCC 6939T selected on 8 ug/ml of compound treated culture by broth microdilution method; assay type: functional, organism-based; method in brief: as §1
Prescottella equi [21] = test: Antibacterial activity against Rhodococcus equi ATCC 6939T harboring GyrA Asp87Asn mutation selected on 4 ug/ml of compound treated culture by broth microdilution method; assay type: functional, organism-based; method in brief: as §1
Prescottella equi [22] = test: Antibacterial activity against Rhodococcus equi ATCC 6939T harboring GyrA Gly81Cys mutation selected on 4 ug/ml of compound treated culture by broth microdilution method; assay type: functional; conditions: Rhodococcus (subgen. Prescottella) equi; method in brief: as §1
Prescottella equi [23] = test: Antibacterial activity against Rhodococcus equi W5234 harboring GyrB Asn464Asp mutation selected on 1 ug/ml of compound treated culture by broth microdilution method; assay type: functional; conditions: Rhodococcus (subgen. Prescottella) equi; method in brief: as §1
Prescottella equi [24] = test: Antibacterial activity against Rhodococcus equi W5234 selected on 4 ug/ml of compound treated culture by broth microdilution method; assay type: functional; conditions: Rhodococcus (subgen. Prescottella) equi; method in brief: as §1
Prescottella equi [25] = test: Antibacterial activity against Rhodococcus equi W5234 harboring GyrA Asp87Asn mutation selected on 6 ug/ml of compound treated culture by broth microdilution method; assay type: functional, organism-based; method in brief: as §1

O=C(O)c1cn(C2CC2)c2cc(N3CCNCC3)c(F)cc2c1=O [CIPROFLOXACIN]
MIC (Prescottella equi [1]): 2 µg/mL (≈ 6.04 µM) | MIC (Prescottella equi [2]): 2 µg/mL (≈ 6.04 µM) | MIC (Prescottella equi [3]): 16 µg/mL (≈ 48.3 µM) | MIC (Prescottella equi [4]): 32 µg/mL (≈ 96.6 µM) | MIC (Prescottella equi [5]): inactive | MIC (Prescottella equi [6]): 32 µg/mL (≈ 96.6 µM) | MIC (Prescottella equi [7]): 1 µg/mL (≈ 3.02 µM) | MIC (Prescottella equi [8]): 128 µg/mL (≈ 386 µM) | MIC (Prescottella equi [9]): 32 µg/mL (≈ 96.6 µM) | MIC (Prescottella equi [10]): 16 µg/mL (≈ 48.3 µM) | MIC (Prescottella equi [11]): 32 µg/mL (≈ 96.6 µM) | MIC (Prescottella equi [12]): inactive | MIC (Prescottella equi [13]): 16 µg/mL (≈ 48.3 µM) | MIC (Prescottella equi [14]): 16 µg/mL (≈ 48.3 µM) | MIC (Prescottella equi [15]): 16 µg/mL (≈ 48.3 µM) | MIC (Prescottella equi [16]): inactive | MIC (Prescottella equi [17]): 64 µg/mL (≈ 193 µM) | MIC (Prescottella equi [18]): 4 µg/mL (≈ 12.1 µM) | MIC (Prescottella equi [19]): 8 µg/mL (≈ 24.1 µM) | MIC (Prescottella equi [20]): inactive | MIC (Prescottella equi [21]): inactive | MIC (Prescottella equi [22]): 8 µg/mL (≈ 24.1 µM) | MIC (Prescottella equi [23]): 4 µg/mL (≈ 12.1 µM) | MIC (Prescottella equi [24]): 8 µg/mL (≈ 24.1 µM) | MIC (Prescottella equi [25]): inactive
